Source: PubChem
Arrestin-AP2 inh: inhibitors of beta-arrestin/AP2 binding, primary screen, biochemical, GPCR trafficking, flow cytometry; FITC-arrestin peptide / GST-AP2 beads; AP2 beta2 appendage carries R879A mutation; inhibition, % at 10 µM; 0.31% of 340,000 active;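 active = inhibition above a set limit, near 3 SD of compounds lacking own fluorescence, cut at about 54% in these data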
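Material – AP2 appendage R879A on GSH beads · Buffer or medium – PBS with 0.05% Tween 20 and 0.1% BSA · Probe or stimulus – fluorescein-tagged arrestin peptide at 50 nM final · Incubation – compound with beads 12 min RT, then probe 1 h RT · Detection – high-throughput flow cytometry of beads, ex 488, em 535 nm · Evaluation – percent response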
Hep lipid drop: inhibitors of hepatocyte lipid droplet formation, primary screen, imaging, high-throughput imaging, BODIPY stain. AML12 mouse hepatocytes, oleate lipid droplets. inhibition, % at 6.5 µM. 0.4% of 240,000 active. AID 1656, 2009;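 active = lipid droplet intensity inhibited by at least 50%, with more than 500 cells counted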
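Technique: fluorescence imaging, 20x objective, two fields per well / Assay system: AML12 hepatocytes (mouse) / Measure: % inhibition of lipid droplet signal / Doses: 6.5 µM single-point dosing / Incubation: overnight exposure / Reagent: 100 µM oleic acid challenge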
NTR1 agonist: agonists of human NTR1, primary screen, imaging, U2OS cells, beta-arrestin-GFP, high content. 0.17% of 330,000 active. NTR1-U2OS beta-arrestin-GFP spot imaging, agonist mode. AID 493036, 2011. Neurotensin receptor type 1 (Homo sapiens), P30989. activation, % at 20 µM;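 active = activation at or above 40% of the spot to cytoplasm intensity ratio, with at least 20 cells analyzed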
Target sequence (P30989 whole entry, looked up): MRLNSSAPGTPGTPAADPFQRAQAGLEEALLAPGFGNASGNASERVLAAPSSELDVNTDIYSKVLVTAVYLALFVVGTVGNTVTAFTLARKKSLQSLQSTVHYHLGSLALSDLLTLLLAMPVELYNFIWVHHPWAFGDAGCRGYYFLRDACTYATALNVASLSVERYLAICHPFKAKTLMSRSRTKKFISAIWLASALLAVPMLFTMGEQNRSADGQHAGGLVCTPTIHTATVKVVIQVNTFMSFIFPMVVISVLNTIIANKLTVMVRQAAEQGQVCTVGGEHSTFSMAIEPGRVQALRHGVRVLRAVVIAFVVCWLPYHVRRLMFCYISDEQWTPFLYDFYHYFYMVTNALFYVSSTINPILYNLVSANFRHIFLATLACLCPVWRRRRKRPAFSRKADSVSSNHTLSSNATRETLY
Beta2AR agonist: beta2AR agonists driving receptor internalization, primary screen, cell-based, FAP fluorogen, flow cytometry | Beta-2 adrenergic receptor (Homo sapiens), P07550 | Am2.2-beta2AR cells | response, % (test concentration not listed) | 0.43% of 340,000 active;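 active = response above a set limit, near 3 SD of response in nonfluorescent compounds, cut at about 42% in these data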
GRK2 aptamer HTS: compounds blocking aptamer binding on GRK2 – biochemical, human GRK2, bead flow cytometry, HTS, primary screen. Beta-adrenergic receptor kinase 1 (Homo sapiens), P25098. FAM-aptamer displacement from GRK2. inhibition of aptamer binding, % at 10 µM. 0.59% of 330,000 active. AID 488847, 2010;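 active = inhibition of aptamer binding above 40%, roughly 3 SD of noise, on plates passing a quality check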;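 note: median bead fluorescence of bound FAM aptamer so fluorescent compounds give negative values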
H9c2 TAG inh: inhibitors of triacylglycerol accumulation, primary screen, cell-based, uHTS, fluorescence, H9c2. inhibition, % at 12.5 µM. H9c2 cells, Nile Red lipid (TAG) fluorescence; cells loaded with 200 µM oleic acid. 0.66% of 230,000 active. AID 651582, 2012;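 active = pattern-corrected inhibition of lipid staining of at least 50% with the nuclear-stain viability signal not falling by more than 50%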
GRK2 inh confirm: GRK2 aptamer-displacing inhibitors, retest, confirmation, biochemical, cherry pick 1, bead flow cytometry; 4% of 2,000 active; bead-bound GRK2, FAM-aptamer displacement; shares compounds with GRK2 aptamer HTS; aptamer displacement, % at 10 µM; AID 504451, 2011;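 active = aptamer displacement above 40%, near three times the noise of non-fluorescent compounds, on plates passing quality checks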;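 note: negative values mostly reflect intrinsic compound fluorescence rather than true enhancement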
Aptamer quench SP: aptamer fluorescence quenching in GRK2 counter-screen; shares compounds with GRK2 aptamer HTS; Carboxyfluorescein RNA aptamer on beads, flow cytometry quenching; hits give low values; fluorescence response (% of DMSO), % at 10 µM; 2,000 tested, under 10 active;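 active = compounds that quench the bead-bound fluorescent RNA probe, cutting fluorescence to under half of the solvent control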;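 note: counterscreen run without GRK2 so only probe quenching by compound is measured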
GRK2 CP2: GRK2 aptamer-displacing inhibitors, hit retest, confirmation, biochemical, cherry pick 2, bead flow cytometry; 360 tested, under 10 active; bead-bound GRK2, FAM-aptamer displacement; shares compounds with GRK2 aptamer HTS; inhibition of aptamer binding, % at 10 µM;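 active = inhibition of aptamer binding above 40%, about triple the noise seen with nonglowing compounds, on plates passing quality control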;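 note: negative values mostly come from compounds that fluoresce themselves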
FAM quench SP: counter-screen for GRK2 binding hits: quenchers of fluorescent RNA aptamer | fluorescence response vs DMSO, % at 10 µM | carboxyfluorescein RNA aptamer beads, flow cytometry quenching; hits give low values | 360 tested, under 10 active | AID 588494 | shares compounds with GRK2 aptamer HTS;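 active = response vs DMSO under 50%, meaning signal dropped by over half, treated as fluorescence quencher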;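 note: labelled aptamer on streptavidin beads without GRK2 as a quench counter-screen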
Each line names hits and unclear results; the compound was inactive in the other large screens (follow-up assays come after a bar, where shown). Compounds with a hit are over-represented: about 2% of the library has one in this group of screens.

Cc1csc(N2CCCC2c2nc3cc(Cl)c(N4CCCCC4)cc3n2CCOCCO)n1 (configuration not stated)	none (no result: Hep lipid drop)
O=C(C[n+]1cccc(CO)c1)Nc1nc2ccccc2s1	GRK2 aptamer HTS 42.0 | GRK2 inh confirm inactive | Aptamer quench SP inactive
CC1CCCCC1NC(=O)C1CCC(CNS(=O)(=O)c2ccc3c(c2)C(C)(C)C(=O)N3C)CC1 (configuration not stated)	none (no result: Arrestin-AP2 inh, Hep lipid drop, NTR1 agonist, Beta2AR agonist, GRK2 aptamer HTS)
Cn1cc(CNCC2CCCO2)c(-c2ccc(Oc3ccccc3)cc2)n1 (configuration not stated)	none
CC(C)C(=O)NC(=S)Nc1ccc(S(=O)(=O)NC2CCCCC2)cc1	none (no result: H9c2 TAG inh)
CCOc1ccc(CN(C)C(=O)CNC(=O)c2cc(OC)c(OC)c(OC)c2)cc1	none (no result: H9c2 TAG inh)
O=C(CCN1CCCCC1)N1CCc2c([nH]c3ccccc23)C1c1cccnc1 (configuration not stated)	none (no result: Hep lipid drop, NTR1 agonist, GRK2 aptamer HTS) | GRK2 inh confirm inactive | Aptamer quench SP inactive
COc1cccc(CN(C(=O)c2cc3ccccc3oc2=O)C2CCS(=O)(=O)C2)c1 (configuration not stated)	none (no result: H9c2 TAG inh)
Cc1ccccc1OCC(=O)Nc1nc2ccccc2[nH]1	none
CC(C)NC(=O)C(=O)NC1CCCCCC1	GRK2 aptamer HTS 54.0 (no result: Hep lipid drop) | GRK2 inh confirm inactive | Aptamer quench SP inactive
Cc1nc2c(sc(=S)n2Cc2ccco2)c(=O)n1CC(=O)Nc1ccccc1Cl	GRK2 aptamer HTS 84 (no result: H9c2 TAG inh) | GRK2 inh confirm inactive | Aptamer quench SP inactive
CCOc1ccc(NC(=O)CN(C)c2ccc(S(=O)(=O)N3CCOCC3)cn2)cc1OCC	none (no result: H9c2 TAG inh)
Cn1c2ccccc2c2c(C(=O)N3CCN(c4ccccn4)CC3)cn(C3CCCC3)c(=O)c21	none
O=C(NCC(F)(F)F)c1ccc(S(=O)(=O)Nc2ccccc2N2CCCC2)cc1	GRK2 aptamer HTS 89 (no result: Hep lipid drop) | GRK2 inh confirm inactive | Aptamer quench SP inactive
CN(C)CCNc1ccc2nnn3c4ccc(O)cc4c(=O)c1c23	none (no result: Hep lipid drop, NTR1 agonist, GRK2 aptamer HTS)
O=C(COC(=O)COc1ccccc1)NCc1ccc2c(c1)OCO2	none (no result: Hep lipid drop)
CC(C)(CN1CCN(Cc2ccccc2)CC1)NS(=O)(=O)c1ccc(Cl)cc1	none
O=C(NCc1nnnn1-c1ccc(F)cc1)C(=O)c1c[nH]c2ccccc12	none (no result: Arrestin-AP2 inh, Hep lipid drop, NTR1 agonist, Beta2AR agonist, GRK2 aptamer HTS)
CCCCC1(C)OC(=O)C(=Cc2ccc(-c3ccc(Cl)c(C(=O)O)c3)o2)C(=O)O1 (configuration not stated)	GRK2 aptamer HTS 55 | GRK2 inh confirm inactive | Aptamer quench SP inactive
O=C(O)C(Cc1ccc(Cl)cc1)Sc1nc2ccccc2[nH]1 (configuration not stated)	none (no result: H9c2 TAG inh)
Cn1c(=N)n(CC(=O)c2ccc(F)cc2)c2ccccc21	none (no result: Hep lipid drop, H9c2 TAG inh)
O=C(Nc1cccnc1)c1c(O)c2cccc3c2n(c1=O)CC3	GRK2 aptamer HTS 65 | GRK2 inh confirm inactive | Aptamer quench SP inactive
Nc1[nH]ncc1-c1ccc(Cl)cc1	GRK2 aptamer HTS 99.0 | GRK2 inh confirm inactive | Aptamer quench SP inactive
O=C(CN1C(=O)NC2(CCCC2)C1=O)Nc1ccc(F)c([N+](=O)[O-])c1	none (no result: H9c2 TAG inh)
